Legend:
Lung [1] = assay: Drug level in human LNCaP cells xenografted NSG mouse lung at 20 nmol, ip measured after 24 hrs by liquid scintillation counting method; format: ADME, organism-based; conditions: in vivo
How it was run: (§1)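 Male NSG mice bearing subcutaneous flank LNCaP xenografts. The graft was 2.5M cells in 200 μL of 1:1 culture medium/matrigel, using cells at or below passage 25 with >90% viability by trypan blue. C-14 labeled compound was given i.p. at 20 nmol per animal 4-8 weeks after engraftment. Mice were euthanized by CO2. Tumor, kidney, liver and lung were excised.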

Liver [2] = assay: Drug level in human LNCaP cells xenografted NSG mouse liver at 20 nmol, ip measured after 24 hrs by liquid scintillation counting method; format: ADME, organism-based; conditions: in vivo; how it was run: as §1
Kidney [3] = assay: Drug level in human LNCaP cells xenografted NSG mouse kidney at 20 nmol, ip measured after 24 hrs by liquid scintillation counting method; format: ADME, organism-based; conditions: in vivo; how it was run: as §1
Tumour [4] = assay: Drug level in human LNCaP cells xenografted NSG mouse tumor at 20 nmol, ip measured after 24 hrs by liquid scintillation counting method; format: ADME, organism-based, Neoplasm; conditions: in vivo; how it was run: as §1
Liver [5] = assay: Drug level in human LNCaP cells xenografted NSG mouse liver at 20 nmol, ip measured after 24 hrs by liquid scintillation counting method relative to kidney; format: ADME, organism-based; conditions: in vivo; how it was run: as §1
Liver [6] = assay: Drug level in human LNCaP cells xenografted NSG mouse liver at 20 nmol, ip measured up to 1 to 7 days by liquid scintillation counting method; format: ADME, organism-based; conditions: in vivo; how it was run: as §1
Tumour [7] = assay: Drug level in human LNCaP cells xenografted NSG mouse tumor at 20 nmol, ip measured after 4 hrs by liquid scintillation counting method relative to liver; format: ADME, organism-based; conditions: in vivo; how it was run: as §1
Tumour [8] = assay: Drug level in human LNCaP cells xenografted NSG mouse tumor at 20 nmol, ip measured after 24 hrs by liquid scintillation counting method relative to liver; format: ADME, organism-based; conditions: in vivo; how it was run: as §1
Tumour [9] = assay: Drug level in human LNCaP cells xenografted NSG mouse tumor at 20 nmol, ip measured after 24 hrs by liquid scintillation counting method relative to other tissues; format: ADME, organism-based, Neoplasm; conditions: in vivo; how it was run: as §1
Liver [10] = assay: Drug level in human LNCaP cells xenografted NSG mouse liver at 20 nmol, ip dosed on days 1, 4 and 7 measured 24 hrs after last dose by liquid scintillation counting method relative to single injection dose; format: ADME, organism-based; conditions: in vivo; how it was run: as §1
Liver [11] = assay: Drug level in human LNCaP cells xenografted NSG mouse liver at 20 nmol, ip measured after 24 hrs by liquid scintillation counting method relative to lung; format: ADME, organism-based; conditions: in vivo; how it was run: as §1
Tumour [12] = assay: Drug level in human LNCaP cells xenografted NSG mouse tumor at 20 nmol, ip dosed on days 1, 4 and 7 measured 24 hrs after last dose by liquid scintillation counting method relative to single injection dose; format: ADME, organism-based, Neoplasm; conditions: in vivo; how it was run: as §1
Lung [13] = assay: Drug level in human LNCaP cells xenografted NSG mouse lung at 20 nmol, ip measured up to 1 to 7 days by liquid scintillation counting method; format: ADME, organism-based; conditions: in vivo; how it was run: as §1
Kidney [14] = assay: Drug level in human LNCaP cells xenografted NSG mouse kidney at 20 nmol, ip measured up to 1 to 7 days by liquid scintillation counting method; format: ADME, organism-based; conditions: in vivo; how it was run: as §1
Tumour [15] = assay: Drug level in human LNCaP cells xenografted NSG mouse tumor at 20 nmol, ip measured up to 1 to 7 days by liquid scintillation counting method; format: ADME, organism-based, Neoplasm; conditions: in vivo; how it was run: as §1
Kidney [16] = assay: Drug level in human LNCaP cells xenografted NSG mouse kidney at 20 nmol, ip dosed on days 1, 4 and 7 measured 24 hrs after last dose by liquid scintillation counting method relative to single injection dose; format: ADME, organism-based; conditions: in vivo; how it was run: as §1
Tumour [17] = assay: Drug level in human LNCaP cells xenografted NSG mouse tumor at 20 nmol, ip dosed on days 1, 4 and 7 measured 24 hrs after last dose by liquid scintillation counting method; format: ADME, organism-based, Neoplasm; conditions: in vivo, read-out: Drug uptake; how it was run: as §1

Compound | Drug uptake (Lung [1]) | Drug uptake (Liver [2]) | Drug uptake (Kidney [3]) | Drug uptake (Tumour [4]) | fold change (FC) (Liver [5]) | Drug uptake (Liver [6]) [mg/kg] | fold change (FC) (Tumour [7]) | fold change (FC) (Tumour [8]) | fold change (FC) (Tumour [9]) | fold change (FC) (Liver [10]) | fold change (FC) (Liver [11]) | fold change (FC) (Tumour [12]) | concentration (Tumour [4]; read-out: Drug uptake) [nM] | Drug uptake (Lung [13]) [mg/kg] | Drug uptake (Kidney [14]) [mg/kg] | Drug uptake (Tumour [15]) [mg/kg] | fold change (FC) (Kidney [16]) | concentration (Tumour [17]) [nM]
C[14C](=O)N[C@H](CCNC(=O)c1cc(NC(=O)c2cc(NC(=O)c3cc(NC(=O)c4nccn4C)cn3C)cn2C)cn1C)C(=O)Nc1cn(C)c(C(=O)Nc2cc(C(=O)Nc3cc(C(=O)Nc4cc(C(=O)NCCCN(C)CCCNC(=O)c5cccc(C(=O)O)c5)n(C)c4)n(C)c3)n(C)c2)n1 | Active | Active | Active | Active |  |  |  |  |  |  |  |  |  |  |  |  |  | 
CN(CCCNC(=O)c1cc(NC(=O)c2cc(NC(=O)c3cc(NC(=O)c4nc(NC(=O)[C@H](N)CCNC(=O)c5cc(NC(=O)c6cc(NC(=O)c7cc(NC(=O)c8nccn8C)cn7C)cn6C)cn5C)cn4C)cn3C)cn2C)cn1C)CCCN[14C](=O)c1cccc([14C](=O)O)c1 | 0.93 mg/kg | Active | Active | Active |  |  |  |  |  |  |  |  |  |  |  |  |  | 
CC(=O)N[C@H](CCNC(=O)c1cc(NC(=O)c2cc(NC(=O)c3cc(NC(=O)c4nccn4C)cn3C)cn2C)cn1C)C(=O)Nc1cn(C)c(C(=O)Nc2cc(C(=O)Nc3cc(C(=O)Nc4cc(C(=O)NCCCN(C)CCCN[14C](=O)c5cccc([14C](=O)O)c5)n(C)c4)n(C)c3)n(C)c2)n1 | 0.12 mg/kg | 1.04 mg/kg | 0.25 mg/kg |  | 4.2 | 0.27 | 2 | 1.5 | 2 | 1.8 | 8.7 | 2.4 | 1060 | 0.06 | 0.05 | 0.45 | 1.8 | 2500

Reference: ChEMBL document CHEMBL3351477, “A C-14 labeled Py-Im polyamide localizes to a subcutaneous prostate cancer tumor” (Bioorg Med Chem, 2014)
